The record followed here is ChEMBL document CHEMBL1268876, “Intrinsic electrophilicity of the 4-methylsulfonyl-2-pyridone scaffold in glucokinase activators: role of glutathione-S-transferases and in vivo quantitation of a glutathione conjugate in rats” (Bioorg Med Chem Lett, 2010).

The structures appear in SMILES notation.

Data set [1] in a line: Chemical stability assessed as formation of compound 2 in pH 7.4 phosphate buffer in presence of 5 mM GSH for 60 mins at 37 degC at 10 uM by UV chromatography. In kind it is physicochemical. The conditions noted are these: pH 7.4, 1 h. In short, it runs like this: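 Test compound at 10 µM in 0.1 M phosphate buffer, pH 7.4, with or without 5 mM GSH, 60 min at 37 °C in a shaking water bath open to air. Stopped with ice-cold acetonitrile containing 0.1% formic acid, then centrifuged. Supernatant analyzed by LC–MS/MS and UV (300 nm) on a C18 column with an ammonium formate/acetonitrile gradient.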

Data set [2] has as its system Liver microsomes. The data set can be described thus: Metabolic stability in human liver microsomes assessed as formation of compound at 10 uM in presence of 5 mM GSH and in absence of NADPH by UV chromatography. In kind it is ADME, Microsome. In short, it runs like this:
(§1)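 Test compound at 10 µM with 5 mM GSH in human liver microsomes (NADPH-supplemented or not), human liver cytosol, or human placental GST. Incubated 60 min at 37 °C in a shaking water bath open to air; microsomal and cytosolic reactions started by adding the matrix. Controls lacked NADPH and/or GSH. Quenched with ice-cold acetonitrile containing 0.1% formic acid, then centrifuged. Supernatant analyzed by LC–MS/MS with UV detection at 300 nm.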

The nature of data set [3]: Metabolic stability in human liver cytosol assessed as formation of compound at 10 uM in presence of 5 mM GSH and 1.3 mM NADPH by UV chromatography. In kind it is ADME. The gist of the method: as §1
In data set [4] the test system is Liver microsomes. The data set can be described thus: Metabolic stability in human liver microsomes assessed as formation of compound at 10 uM in presence of 5 mM GSH and 1.3 mM NADPH by UV chromatography. In kind it is ADME, Microsome. In short, it runs like this:
as §1

Data set [5] is described as follows: Metabolic stability in presence of human placental GST assessed as formation of compound at 10 uM in presence of 5 mM GSH and 1.3 mM NADPH by UV chromatography. It counts as ADME. In short, it runs like this: as §1

As for `Cc1cnc(NC(=O)[C@H](CC2CCCC2)n2ccc(S(C)(=O)=O)cc2=O)cn1`, the Stability entry (in data set [1]; in the data set with Liver microsomes [2]; in data set [3]; with Liver microsomes [4]; in data set [5]) was “Unstable” each time.
Consider `Cc1cnc(NC(=O)[C@H](CC2CCCC2)n2ccccc2=O)cn1`, for which the Stability result (in data set [1]; with Liver microsomes [2]; in data set [3]; in the data set with Liver microsomes [4]; in data set [5]) was “Stable” in each case.
In the case of `Cc1cnc(NC(=O)[C@H](CC2CCCC2)n2cc(S(C)(=O)=O)ccc2=O)cn1`, the Stability entry (in data set [1]; with Liver microsomes [2]; in data set [3]; in the data set with Liver microsomes [4]; in data set [5]) was “Stable” in each case.
In the case of `Cc1cnc(NC(=O)[C@H](CC2CCCC2)n2cccc(S(C)(=O)=O)c2=O)cn1`, the Stability entry (in data set [1]; in the data set with Liver microsomes [2]; in data set [3]; with Liver microsomes [4]; in data set [5]) was “Stable” throughout.
Consider `Cc1cnc(NC(=O)[C@H](CC2CCCC2)n2ccc(Br)cc2=O)cn1`, for which the Stability result is recorded as “Stable” in data set [1]; “Stable” in the data set on Liver microsomes [2]; “Unstable” in data set [3]; “Stable” in the data set on Liver microsomes [4]; “Unstable” in data set [5].
